Measurements: ChEMBL document CHEMBL3425508, “Discovery of potent hexapeptide agonists to human neuromedin u receptor 1 and identification of their serum metabolites” (ACS Med Chem Lett, 2015)
The source made the active and inactive calls. The calls are words filed in the database; no cut-off is given here. Non-standard residues stand in square brackets, D forms with d. Residues, ends and D or L forms follow the SMILES beside them. *: point of attachment. Propanoyl(3-(3-pyridyl)) = O=C(CCc1cccnc1)*; Phe(4-F) = N[C@@H](Cc1ccc(F)cc1)C(=O)O; 2Nal = N[C@@H](Cc1ccc2ccccc2c1)C(=O)O; Acetyl(2-thienyl) = O=C(Cc1cccs1)*; Hydrocinnamoyl = O=C(CCc1ccccc1)*; 4Pal = N[C@@H](Cc1ccncc1)C(=O)O; 2Thi = N[C@@H](Cc1cccs1)C(=O)O; PhAc = O=C(Cc1ccccc1)*; X1 = O=C(CCc1cccs1)*

How the values were obtained:
Neuromedin-U receptor 1 = biological target: T1, Neuromedin-U receptor 1 (Homo sapiens, UniProt Q9HB89); experiment: Agonist activity at human NMUR1 expressed in CHO cells assessed as intracellular calcium flux at by Fluo-4 AM dye based fluorometric imaging method; format: functional, cell-based
T1 sequence (Q9HB89 whole entry): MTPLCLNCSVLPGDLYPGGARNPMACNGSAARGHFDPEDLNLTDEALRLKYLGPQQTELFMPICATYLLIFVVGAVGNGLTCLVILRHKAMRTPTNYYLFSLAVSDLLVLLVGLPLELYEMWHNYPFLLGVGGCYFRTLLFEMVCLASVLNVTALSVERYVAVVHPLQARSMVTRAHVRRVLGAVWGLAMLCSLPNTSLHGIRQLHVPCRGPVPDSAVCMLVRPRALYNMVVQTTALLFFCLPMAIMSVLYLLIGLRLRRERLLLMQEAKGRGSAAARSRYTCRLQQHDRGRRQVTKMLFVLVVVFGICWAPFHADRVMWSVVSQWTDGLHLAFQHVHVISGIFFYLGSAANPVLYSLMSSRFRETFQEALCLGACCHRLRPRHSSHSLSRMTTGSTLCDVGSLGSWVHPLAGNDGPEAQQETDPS
Outline: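 Dose–response Ca2+ mobilization in CHO cells stably expressing human NMUR1 or NMUR2. Peptides run at 10^-12–10^-6 M with hNMU as reference. EC50 and intrinsic activity derived from the curves. Triplicate determinations.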

Serum [1] = experiment: Drug metabolism in 25% rat serum assessed as cleavage at C-terminal Arg-Asn site at 1 mM at 37 degC by RP-HPLC method; format: ADME, cell-free; conditions: 1000 µM
Outline: (§1)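 Peptides incubated in 25% rat serum at 37 °C and sampled over time (10, 30, 60 min). Samples extracted on Sep-Pak C18 cartridges and analysed by C18 RP-HPLC with UV detection at 220 nm. Metabolites identified by mass spectrometry. Recovery of intact peptide measured at 10 or 60 min, in triplicate.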

Serum [2] = experiment: Drug level in 25% rat serum treated with 1 mM (S)-2-((S)-2-((S)-1-((6S,9S,12S)-1-amino-9-benzyl-1-imino-12-isobutyl-8,11,14-trioxo-16-phenyl-2,7,10,13-tetraazahexadecanecarbonyl)pyrrolidine-2-carboxamido)-5-guanidinopentanamido)succinamide assessed as compound formation at 37 degC by RP-HPLC method; format: ADME, cell-free; outline: as §1
[3] = Drug metabolism in 25% rat serum assessed as drug recovery at 1 mM incubated for 60 mins at 37 degC by RP-HPLC method; format: ADME, cell-free; conditions: read-out: Drug recovery; outline: as §1
Serum [4] = experiment: Drug metabolism in 25% rat serum assessed as formation of 3-phenylpropionyl-Leu1-Phe2-Arg3-Pro4-Arg5-OH at 1 mM at 37 degC by RP-HPLC method; format: ADME, cell-free; conditions: 1000 µM; outline: as §1
Serum [5] = experiment: Drug metabolism in 25% rat serum assessed as cleavage at Arg(5)-Asn(6) site at 1 mM at 37 degC by RP-HPLC method; format: ADME, cell-free; conditions: 1000 µM; outline: as §1
[6] = biological target: T2, Neuromedin-U receptor 1 (Homo sapiens) (UniProt Q9HB89); experiment: Agonist activity at human NMUR1 expressed in CHO cells assessed as intracellular calcium flux at 1 and 10 nM by Fluo-4 AM dye based fluorometric imaging method relative to 1000 nM human neuromedin U; format: functional, cell-based
T2 sequence (whole entry): T1 sequence (Q9HB89 whole entry)

Serum [7] = experiment: Drug metabolism in 25% rat serum assessed as cleavage at Phe(2)-Arg(3) site at 1 mM at 37 degC by RP-HPLC method; format: ADME, cell-free; conditions: 1000 µM; outline: as §1
[8] = Drug metabolism in 25% rat serum assessed as drug recovery at 1 mM incubated for 10 mins at 37 degC by RP-HPLC method; format: ADME, cell-free; conditions: read-out: Drug recovery; outline: as §1
Serum [9] = experiment: Drug metabolism in 25% rat serum assessed as formation of 3-phenylpropionyl-Leu1-Phe2-OH at 1 mM at 37 degC by RP-HPLC method; format: ADME, cell-free; conditions: 1000 µM; outline: as §1
Neuromedin-U receptor 2 = Neuromedin-U receptor 2 (Homo sapiens, UniProt Q9GZQ4); experiment: Agonist activity at human NMUR2 expressed in CHO cells assessed as intracellular calcium flux at 1 and 10 nM by Fluo-4 AM dye based fluorometric imaging method relative to 1000 nM human neuromedin U; format: functional, cell-based
Neuromedin-U receptor 2, sequence (Q9GZQ4 whole entry): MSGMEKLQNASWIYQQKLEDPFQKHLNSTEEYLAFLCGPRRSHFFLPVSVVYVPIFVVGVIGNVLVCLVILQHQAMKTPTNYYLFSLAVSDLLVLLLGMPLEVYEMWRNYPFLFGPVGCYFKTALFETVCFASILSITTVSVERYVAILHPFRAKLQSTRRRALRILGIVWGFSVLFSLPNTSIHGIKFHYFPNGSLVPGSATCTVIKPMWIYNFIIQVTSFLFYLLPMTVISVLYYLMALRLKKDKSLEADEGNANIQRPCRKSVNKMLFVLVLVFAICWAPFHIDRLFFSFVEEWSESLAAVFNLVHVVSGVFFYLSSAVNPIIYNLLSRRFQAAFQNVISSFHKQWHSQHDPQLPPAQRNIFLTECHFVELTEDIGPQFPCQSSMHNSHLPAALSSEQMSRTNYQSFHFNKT

Serum [10] = experiment: Drug level in 25% rat serum treated with 1 mM (S)-2-((S)-2-((S)-1-((6S,9S,12S)-12-((1H-indol-3-yl)methyl)-1-amino-9-benzyl-1-imino-8,11,14-trioxo-15-(thiophen-2-yl)-2,7,10,13-tetraazapentadecanecarbonyl)pyrrolidine-2-carboxamido)-5-guanidinopentanamido)succinamide assessed as compound formation at 37 degC by RP-HPLC method; format: ADME, cell-free; outline: as §1
Serum [11] = experiment: Drug metabolism in 25% rat serum assessed as formation of 2-thienylacetyl-Trp1-Phe2-Arg3-Pro4-Arg5-OH at 1 mM at 37 degC by RP-HPLC method; format: ADME, cell-free; conditions: 1000 µM; outline: as §1
Serum [12] = experiment: Drug metabolism in 25% rat serum assessed as formation of 2-thienylacetyl-Trp1-Phe2-OH at 1 mM at 37 degC by RP-HPLC method; format: ADME, cell-free; conditions: 1000 µM; outline: as §1
Serum [13] = experiment: Retention time in 25% rat serum treated with 1 mM (S)-2-((S)-2-((S)-1-((S)-2-((S)-2-((S)-3-(1H-indol-3-yl)-2-(2-(thiophen-2-yl)acetamido)propanamido)-3-(4-fluorophenyl)propanamido)-5-guanidinopentanoyl)pyrrolidine-2-carboxamido)-5-guanidinopentanamido)succinamide incubated for 30 mins at 37 degC by RP-HPLC method; format: ADME, cell-free; conditions: 0.5 h; outline: as §1
Serum [14] = experiment: Retention time in 25% rat serum treated with 1 mM (S)-2-((S)-2-((S)-1-((S)-2-((S)-2-((S)-3-(1H-indol-3-yl)-2-(2-(thiophen-2-yl)acetamido)propanamido)-3-(4-fluorophenyl)propanamido)-5-guanidinopentanoyl)pyrrolidine-2-carboxamido)-5-guanidinopentanamido)succinamide incubated for 10 mins at 37 degC by RP-HPLC method; format: ADME, cell-free; outline: as §1

H-FRVDEEFQSPFASQSRGYFLFRPRN-NH2
EC50 (Neuromedin-U receptor 1): 0.14 nM | Drug metabolism (Serum [1]): metabolite_detected

CC(C)C[C@H](NC(=O)CCc1ccccc1)C(=O)N[C@@H](Cc1ccccc1)C(=O)O (Hydrocinnamoyl-Leu-Phe-OH)
Drug metabolism (Serum [2]): metabolite_detected

CC(C)C[C@H](NC(=O)CCc1ccccc1)C(=O)N[C@@H](Cc1ccccc1)C(=O)N[C@@H](CCCNC(=N)N)C(=O)N1CCC[C@H]1C(=O)N[C@@H](CCCNC(=N)N)C(=O)O (Hydrocinnamoyl-LFRPR-OH)
Drug metabolism (Serum [2]): metabolite_detected | remaining at 1 h, 1000 µM [3]: 56.9%

CC(C)C[C@H](NC(=O)CCc1ccccc1)C(=O)N[C@@H](Cc1ccccc1)C(=O)N[C@@H](CCCNC(=N)N)C(=O)N1CCC[C@H]1C(=O)N[C@@H](CCCNC(=N)N)C(=O)N[C@@H](CC(N)=O)C(N)=O (Hydrocinnamoyl-LFRPRN-NH2)
Drug metabolism (Serum [4]): metabolite_detected | Drug metabolism (Serum [5]): metabolite_detected | Activity [6]: Active | Drug metabolism (Serum [7]): metabolite_detected | Drug metabolism (Serum [2]): metabolite_detected | remaining at 10 min, 1000 µM [8]: 64% | Drug metabolism (Serum [9]): metabolite_detected | Activity (Neuromedin-U receptor 2): Active

N=C(N)NCCC[C@H](NC(=O)[C@@H]1CCCN1C(=O)[C@H](CCCNC(=N)N)NC(=O)[C@H](Cc1c[nH]cn1)NC(=O)[C@H](Cc1c[nH]c2ccccc12)NC(=O)Cc1cccs1)C(=O)N[C@@H](CC(N)=O)C(N)=O ({Acetyl(2-thienyl)}-WHRPRN-NH2)
Activity [6]: inactive | Activity (Neuromedin-U receptor 2): inactive

N=C(N)NCCC[C@H](NC(=O)[C@@H]1CCCN1C(=O)[C@H](CCCNC(=N)N)NC(=O)[C@H](Cc1ccccc1)NC(=O)[C@H](Cc1ccccc1)NC(=O)CCc1cccs1)C(=O)N[C@@H](CC(N)=O)C(N)=O (X1-FFRPRN-NH2)
Activity [6]: Active | Activity (Neuromedin-U receptor 2): Active

N=C(N)NCCC[C@H](NC(=O)[C@@H]1CCCN1C(=O)[C@H](CCCNC(=N)N)NC(=O)[C@H](Cc1cccs1)NC(=O)[C@H](Cc1c[nH]c2ccccc12)NC(=O)Cc1cccs1)C(=O)N[C@@H](CC(N)=O)C(N)=O ({Acetyl(2-thienyl)}-W[2Thi]RPRN-NH2)
Activity [6]: Active | Activity (Neuromedin-U receptor 2): Active

N=C(N)NCCC[C@H](NC(=O)[C@@H]1CCCN1C(=O)[C@H](CCCNC(=N)N)NC(=O)[C@H](Cc1ccccc1)NC(=O)[C@H](Cc1ccccc1)NC(=O)Cc1cccs1)C(=O)N[C@@H](CC(N)=O)C(N)=O ({Acetyl(2-thienyl)}-FFRPRN-NH2)
Activity [6]: Active | Activity (Neuromedin-U receptor 2): Active

O=C(Cc1cccs1)N[C@@H](Cc1c[nH]c2ccccc12)C(=O)N[C@@H](Cc1ccccc1)C(=O)O
Drug metabolism (Serum [10]): metabolite_detected

N=C(N)NCCC[C@H](NC(=O)[C@@H]1CCCN1C(=O)[C@H](CCCNC(=N)N)NC(=O)[C@H](Cc1ccccc1)NC(=O)[C@H](Cc1ccccc1)NC(=O)Cc1ccccc1)C(=O)N[C@@H](CC(N)=O)C(N)=O (PhAc-FFRPRN-NH2)
Activity [6]: inactive | Activity (Neuromedin-U receptor 2): inactive

N=C(N)NCCC[C@H](NC(=O)[C@@H]1CCCN1C(=O)[C@H](CCCNC(=N)N)NC(=O)[C@H](Cc1ccccc1)NC(=O)[C@H](Cc1c[nH]c2ccccc12)NC(=O)Cc1cccs1)C(=O)O ({Acetyl(2-thienyl)}-WFRPR-OH)
remaining at 1 h, 1000 µM [3]: 44.7% | Drug metabolism (Serum [10]): metabolite_detected

N=C(N)NCCC[C@H](NC(=O)[C@@H]1CCCN1C(=O)[C@H](CCCNC(=N)N)NC(=O)[C@H](Cc1ccccc1)NC(=O)[C@H](Cc1ccccc1)NC(=O)CCc1ccccc1)C(=O)N[C@@H](CC(N)=O)C(N)=O (Hydrocinnamoyl-FFRPRN-NH2)
Activity [6]: inactive | Activity (Neuromedin-U receptor 2): inactive

N=C(N)NCCC[C@H](NC(=O)[C@@H]1CCCN1C(=O)[C@H](CCCNC(=N)N)NC(=O)[C@H](Cc1ccccc1)NC(=O)[C@H](Cc1ccc2ccccc2c1)NC(=O)CCc1cccnc1)C(=O)N[C@@H](CC(N)=O)C(N)=O ({Propanoyl(3-(3-pyridyl))}-[2Nal]FRPRN-NH2)
Activity (Neuromedin-U receptor 2): Active

N=C(N)NCCC[C@H](NC(=O)[C@@H]1CCCN1C(=O)[C@H](CCCNC(=N)N)NC(=O)[C@H](Cc1ccccc1)NC(=O)[C@H](Cc1c[nH]c2ccccc12)NC(=O)Cc1cccs1)C(=O)N[C@@H](CC(N)=O)C(N)=O ({Acetyl(2-thienyl)}-WFRPRN-NH2)
Drug metabolism (Serum [5]): metabolite_detected | Activity [6]: Active | Drug metabolism (Serum [11]): metabolite_detected | Drug metabolism (Serum [7]): metabolite_detected | remaining at 10 min, 1000 µM [8]: 39.8% | Activity (Neuromedin-U receptor 2): Active | Drug metabolism (Serum [12]): metabolite_detected

O=C(Cc1cccs1)N[C@@H](Cc1c[nH]c2ccccc12)C(=O)N[C@@H](Cc1ccc(F)cc1)C(=O)O
Retention_time (Serum [13]): 61.2 min

N=C(N)NCCC[C@H](NC(=O)[C@@H]1CCCN1C(=O)[C@H](CCCNC(=N)N)NC(=O)[C@H](Cc1ccc(F)cc1)NC(=O)[C@H](Cc1c[nH]c2ccccc12)NC(=O)Cc1cccs1)C(=O)O ({Acetyl(2-thienyl)}-W[Phe(4-F)]RPR-OH)
Retention_time (Serum [14]): 43.7 min | remaining at 1 h, 1000 µM [3]: 54%

Ac-FFRPRN-NH2
Activity [6]: inactive | Activity (Neuromedin-U receptor 2): inactive

N=C(N)NCCC[C@H](NC(=O)[C@@H]1CCCN1C(=O)[C@H](CCCNC(=N)N)NC(=O)[C@H](Cc1ccncc1)NC(=O)[C@H](Cc1c[nH]c2ccccc12)NC(=O)Cc1cccs1)C(=O)N[C@@H](CC(N)=O)C(N)=O ({Acetyl(2-thienyl)}-W[4Pal]RPRN-NH2)
Activity [6]: inactive | Activity (Neuromedin-U receptor 2): inactive

H-FLFRPRN-NH2
Drug metabolism (Serum [5]): metabolite_notdetected | Drug metabolism (Serum [7]): metabolite_notdetected | remaining at 10 min, 1000 µM [8]: 37%

N=C(N)NCCC[C@H](NC(=O)[C@@H]1CCCN1C(=O)[C@H](CCCNC(=N)N)NC(=O)[C@H](Cc1ccccc1)NC(=O)[C@H](Cc1ccccc1)NC(=O)CCc1cccnc1)C(=O)N[C@@H](CC(N)=O)C(N)=O ({Propanoyl(3-(3-pyridyl))}-FFRPRN-NH2)
Activity [6]: Active | Activity (Neuromedin-U receptor 2): Active
